Legend:
[1] = target: ALK tyrosine kinase receptor (Homo sapiens) (UniProt Q9UM73); assay: Inhibition of ALK at 1 uM in presence of 10 uM ATP by Select Screen kinase assay relative to untreated control
How it was run: (§1)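 Single-point screen at 1 μM against a panel of 220 purified kinases, run by Invitrogen staff as a SelectScreen profiling service. Read-out is percent inhibition of kinase activity.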

[2] = target: PAS domain-containing serine/threonine-protein kinase (Homo sapiens) (UniProt Q96RG2); assay: Inhibition of PASK at 1 uM in presence of 10 uM ATP by Select Screen kinase assay relative to untreated control
How it was run: (§2)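 Commercial SelectScreen profiling panel of 220 purified kinases. Each kinase was tested at a single inhibitor concentration of 1 μM, and activity was expressed as percent inhibition.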

[3] = target: Calcium/calmodulin-dependent protein kinase type II subunit alpha (Homo sapiens) (UniProt Q9UQM7); assay: Inhibition of CAMK2A at 1 uM in presence of 10 uM ATP by Select Screen kinase assay relative to untreated control; how it was run: as §1
Calcium/calmodulin-dependent protein kinase type II subunit alpha (Homo sapiens), sequence (Q9UQM7 whole entry): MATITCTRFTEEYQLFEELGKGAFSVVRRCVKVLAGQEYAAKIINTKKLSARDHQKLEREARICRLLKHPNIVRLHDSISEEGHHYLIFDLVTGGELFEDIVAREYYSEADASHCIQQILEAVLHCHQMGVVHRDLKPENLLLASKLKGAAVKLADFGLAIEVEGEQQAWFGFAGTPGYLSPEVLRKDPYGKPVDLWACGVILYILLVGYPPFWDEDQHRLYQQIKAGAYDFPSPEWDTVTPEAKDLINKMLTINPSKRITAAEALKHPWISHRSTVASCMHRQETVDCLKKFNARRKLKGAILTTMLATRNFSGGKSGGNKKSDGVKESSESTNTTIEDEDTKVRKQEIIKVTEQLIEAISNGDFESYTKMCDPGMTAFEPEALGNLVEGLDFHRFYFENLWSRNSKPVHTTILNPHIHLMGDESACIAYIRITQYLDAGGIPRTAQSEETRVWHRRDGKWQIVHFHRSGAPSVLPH

[4] = target: Tyrosine-protein kinase CSK (Homo sapiens) (UniProt P41240); assay: Inhibition of CSK at 1 uM in presence of 10 uM ATP by Select Screen kinase assay relative to untreated control; how it was run: as §1
Tyrosine-protein kinase CSK (Homo sapiens), sequence (P41240 2-450 limits assumed): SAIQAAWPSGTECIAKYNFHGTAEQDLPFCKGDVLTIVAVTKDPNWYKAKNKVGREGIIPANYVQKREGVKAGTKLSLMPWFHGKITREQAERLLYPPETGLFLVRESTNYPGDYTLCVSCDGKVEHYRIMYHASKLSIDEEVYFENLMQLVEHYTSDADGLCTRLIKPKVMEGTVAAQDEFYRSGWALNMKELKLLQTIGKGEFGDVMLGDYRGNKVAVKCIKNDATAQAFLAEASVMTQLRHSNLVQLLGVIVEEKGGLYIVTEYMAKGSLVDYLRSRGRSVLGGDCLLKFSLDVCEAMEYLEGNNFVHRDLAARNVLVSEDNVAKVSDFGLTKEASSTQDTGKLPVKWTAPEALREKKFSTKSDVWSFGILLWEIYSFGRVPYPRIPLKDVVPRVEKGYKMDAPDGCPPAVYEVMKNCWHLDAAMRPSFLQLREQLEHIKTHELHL

[5] = target: Casein kinase I isoform gamma-1 (Homo sapiens) (UniProt Q9HCP0); assay: Inhibition of CSNK1G1 at 1 uM in presence of 10 uM ATP by Select Screen kinase assay relative to untreated control; how it was run: as §1
Casein kinase I isoform gamma-1 (Homo sapiens), sequence (Q9HCP0 whole entry, looked up, canonical isoform): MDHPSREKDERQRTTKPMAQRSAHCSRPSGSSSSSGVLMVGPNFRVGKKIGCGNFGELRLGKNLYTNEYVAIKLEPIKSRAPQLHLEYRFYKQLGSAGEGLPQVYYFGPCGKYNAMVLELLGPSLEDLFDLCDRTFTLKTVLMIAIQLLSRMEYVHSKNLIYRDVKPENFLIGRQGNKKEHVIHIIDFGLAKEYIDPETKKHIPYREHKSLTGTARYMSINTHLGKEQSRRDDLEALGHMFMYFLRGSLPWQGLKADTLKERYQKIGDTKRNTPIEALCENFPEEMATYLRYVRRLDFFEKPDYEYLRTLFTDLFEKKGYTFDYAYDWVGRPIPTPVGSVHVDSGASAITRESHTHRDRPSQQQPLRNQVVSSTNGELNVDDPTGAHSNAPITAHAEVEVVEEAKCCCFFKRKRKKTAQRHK

[6] = system: Hepatocyte growth factor receptor (Homo sapiens), P08581 [M1250T]; assay: Inhibition of MET M1250T mutant at 1 uM in presence of 10 uM ATP by Select Screen kinase assay relative to untreated control
Hepatocyte growth factor receptor (Homo sapiens), P08581 [M1250T], sequence (P08581 whole entry M1250T): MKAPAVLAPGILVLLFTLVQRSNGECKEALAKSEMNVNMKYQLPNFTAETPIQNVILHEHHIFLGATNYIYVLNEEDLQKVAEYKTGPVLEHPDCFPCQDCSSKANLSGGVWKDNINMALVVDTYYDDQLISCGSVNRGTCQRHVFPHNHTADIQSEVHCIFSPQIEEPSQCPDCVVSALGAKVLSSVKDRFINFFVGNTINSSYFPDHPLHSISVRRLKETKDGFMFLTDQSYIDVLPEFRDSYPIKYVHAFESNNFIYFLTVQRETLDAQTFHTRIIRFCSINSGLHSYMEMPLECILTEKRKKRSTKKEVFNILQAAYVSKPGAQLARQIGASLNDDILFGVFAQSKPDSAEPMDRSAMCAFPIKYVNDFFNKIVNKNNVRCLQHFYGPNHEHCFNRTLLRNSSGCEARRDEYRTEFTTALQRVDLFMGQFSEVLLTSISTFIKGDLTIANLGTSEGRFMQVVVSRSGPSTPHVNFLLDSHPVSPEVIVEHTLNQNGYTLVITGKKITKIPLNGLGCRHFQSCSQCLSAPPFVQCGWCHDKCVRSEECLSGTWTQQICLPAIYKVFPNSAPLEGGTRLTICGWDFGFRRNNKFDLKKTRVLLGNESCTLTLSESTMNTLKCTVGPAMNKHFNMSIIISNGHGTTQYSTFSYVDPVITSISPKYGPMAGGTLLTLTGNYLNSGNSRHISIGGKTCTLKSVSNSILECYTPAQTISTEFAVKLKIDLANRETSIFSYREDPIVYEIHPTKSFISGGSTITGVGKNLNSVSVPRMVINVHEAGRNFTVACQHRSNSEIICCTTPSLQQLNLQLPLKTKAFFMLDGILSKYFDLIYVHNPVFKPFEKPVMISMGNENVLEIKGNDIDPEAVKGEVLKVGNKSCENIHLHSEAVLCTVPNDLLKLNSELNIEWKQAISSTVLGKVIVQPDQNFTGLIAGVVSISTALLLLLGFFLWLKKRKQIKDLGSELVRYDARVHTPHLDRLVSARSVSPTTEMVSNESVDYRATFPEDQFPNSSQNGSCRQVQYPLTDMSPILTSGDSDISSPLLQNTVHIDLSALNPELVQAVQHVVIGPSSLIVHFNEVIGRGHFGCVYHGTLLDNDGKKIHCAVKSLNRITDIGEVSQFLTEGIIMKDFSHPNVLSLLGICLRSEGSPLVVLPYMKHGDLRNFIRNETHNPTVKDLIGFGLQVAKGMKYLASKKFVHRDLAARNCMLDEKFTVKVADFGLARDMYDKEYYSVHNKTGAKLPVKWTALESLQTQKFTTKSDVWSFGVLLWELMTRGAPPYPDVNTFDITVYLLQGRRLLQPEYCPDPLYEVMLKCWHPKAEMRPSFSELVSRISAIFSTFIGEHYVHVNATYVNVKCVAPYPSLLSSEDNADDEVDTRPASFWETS
How it was run: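 Single-concentration profiling at 1 μM against a panel of 220 purified kinases, run as an outsourced SelectScreen kinase profiling service. Activity is expressed as percent inhibition.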

[7] = target: T1, Serine/threonine-protein kinase Nek9 (Homo sapiens) (UniProt Q8TD19); assay: Inhibition of NEK9 at 1 uM in presence of 10 uM ATP by Select Screen kinase assay relative to untreated control; how it was run: as §2
T1 sequence (whole entry): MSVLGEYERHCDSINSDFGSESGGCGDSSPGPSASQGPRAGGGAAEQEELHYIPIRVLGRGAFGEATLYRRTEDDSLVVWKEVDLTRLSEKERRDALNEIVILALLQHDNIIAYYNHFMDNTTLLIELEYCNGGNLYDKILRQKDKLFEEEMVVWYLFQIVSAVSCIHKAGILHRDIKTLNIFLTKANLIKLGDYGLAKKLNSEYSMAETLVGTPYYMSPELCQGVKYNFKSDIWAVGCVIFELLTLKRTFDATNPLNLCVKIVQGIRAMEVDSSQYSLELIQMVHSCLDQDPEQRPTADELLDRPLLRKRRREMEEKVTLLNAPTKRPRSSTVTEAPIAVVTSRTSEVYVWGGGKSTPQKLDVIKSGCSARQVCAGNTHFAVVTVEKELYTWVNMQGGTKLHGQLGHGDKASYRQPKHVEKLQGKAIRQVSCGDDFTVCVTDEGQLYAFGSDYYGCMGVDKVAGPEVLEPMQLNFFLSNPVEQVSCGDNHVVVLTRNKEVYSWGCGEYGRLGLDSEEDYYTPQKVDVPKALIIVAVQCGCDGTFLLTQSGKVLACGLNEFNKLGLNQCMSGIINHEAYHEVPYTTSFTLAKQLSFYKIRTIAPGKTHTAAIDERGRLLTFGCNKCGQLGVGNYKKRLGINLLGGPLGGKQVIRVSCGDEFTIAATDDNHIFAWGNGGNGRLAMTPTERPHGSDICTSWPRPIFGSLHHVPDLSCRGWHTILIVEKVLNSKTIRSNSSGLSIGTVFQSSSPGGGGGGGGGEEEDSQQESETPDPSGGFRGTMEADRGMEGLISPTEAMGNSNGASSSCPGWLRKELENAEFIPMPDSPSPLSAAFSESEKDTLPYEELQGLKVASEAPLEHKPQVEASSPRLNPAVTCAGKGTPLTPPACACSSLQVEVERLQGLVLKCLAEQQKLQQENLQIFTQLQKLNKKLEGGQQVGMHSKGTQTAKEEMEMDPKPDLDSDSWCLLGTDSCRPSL

[8] = target: Serine/threonine-protein kinase PLK3 (Homo sapiens) (UniProt Q9H4B4); assay: Inhibition of PLK3 at 1 uM in presence of 10 uM ATP by Select Screen kinase assay relative to untreated control; how it was run: as §2
Serine/threonine-protein kinase PLK3 (Homo sapiens), sequence (Q9H4B4 whole entry, looked up): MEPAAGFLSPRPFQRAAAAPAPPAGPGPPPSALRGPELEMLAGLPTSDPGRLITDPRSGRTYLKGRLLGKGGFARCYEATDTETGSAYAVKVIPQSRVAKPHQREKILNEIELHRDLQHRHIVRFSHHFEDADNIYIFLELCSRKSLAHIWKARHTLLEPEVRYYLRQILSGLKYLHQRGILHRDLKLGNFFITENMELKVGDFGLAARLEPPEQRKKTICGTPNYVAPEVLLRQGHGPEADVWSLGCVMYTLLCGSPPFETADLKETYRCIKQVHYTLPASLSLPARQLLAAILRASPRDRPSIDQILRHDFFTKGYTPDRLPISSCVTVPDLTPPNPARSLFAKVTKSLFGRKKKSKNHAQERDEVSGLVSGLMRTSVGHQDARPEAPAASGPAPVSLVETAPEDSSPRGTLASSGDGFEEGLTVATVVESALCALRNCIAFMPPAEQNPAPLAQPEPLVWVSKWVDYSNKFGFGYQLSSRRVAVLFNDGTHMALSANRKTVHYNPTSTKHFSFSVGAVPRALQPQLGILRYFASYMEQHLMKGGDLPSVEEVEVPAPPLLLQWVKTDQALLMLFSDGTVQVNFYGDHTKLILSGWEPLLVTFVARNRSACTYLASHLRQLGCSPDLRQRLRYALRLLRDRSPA

ALK tyrosine kinase receptor (Homo sapiens), sequence (Q9UM73 19-1620 limits assumed): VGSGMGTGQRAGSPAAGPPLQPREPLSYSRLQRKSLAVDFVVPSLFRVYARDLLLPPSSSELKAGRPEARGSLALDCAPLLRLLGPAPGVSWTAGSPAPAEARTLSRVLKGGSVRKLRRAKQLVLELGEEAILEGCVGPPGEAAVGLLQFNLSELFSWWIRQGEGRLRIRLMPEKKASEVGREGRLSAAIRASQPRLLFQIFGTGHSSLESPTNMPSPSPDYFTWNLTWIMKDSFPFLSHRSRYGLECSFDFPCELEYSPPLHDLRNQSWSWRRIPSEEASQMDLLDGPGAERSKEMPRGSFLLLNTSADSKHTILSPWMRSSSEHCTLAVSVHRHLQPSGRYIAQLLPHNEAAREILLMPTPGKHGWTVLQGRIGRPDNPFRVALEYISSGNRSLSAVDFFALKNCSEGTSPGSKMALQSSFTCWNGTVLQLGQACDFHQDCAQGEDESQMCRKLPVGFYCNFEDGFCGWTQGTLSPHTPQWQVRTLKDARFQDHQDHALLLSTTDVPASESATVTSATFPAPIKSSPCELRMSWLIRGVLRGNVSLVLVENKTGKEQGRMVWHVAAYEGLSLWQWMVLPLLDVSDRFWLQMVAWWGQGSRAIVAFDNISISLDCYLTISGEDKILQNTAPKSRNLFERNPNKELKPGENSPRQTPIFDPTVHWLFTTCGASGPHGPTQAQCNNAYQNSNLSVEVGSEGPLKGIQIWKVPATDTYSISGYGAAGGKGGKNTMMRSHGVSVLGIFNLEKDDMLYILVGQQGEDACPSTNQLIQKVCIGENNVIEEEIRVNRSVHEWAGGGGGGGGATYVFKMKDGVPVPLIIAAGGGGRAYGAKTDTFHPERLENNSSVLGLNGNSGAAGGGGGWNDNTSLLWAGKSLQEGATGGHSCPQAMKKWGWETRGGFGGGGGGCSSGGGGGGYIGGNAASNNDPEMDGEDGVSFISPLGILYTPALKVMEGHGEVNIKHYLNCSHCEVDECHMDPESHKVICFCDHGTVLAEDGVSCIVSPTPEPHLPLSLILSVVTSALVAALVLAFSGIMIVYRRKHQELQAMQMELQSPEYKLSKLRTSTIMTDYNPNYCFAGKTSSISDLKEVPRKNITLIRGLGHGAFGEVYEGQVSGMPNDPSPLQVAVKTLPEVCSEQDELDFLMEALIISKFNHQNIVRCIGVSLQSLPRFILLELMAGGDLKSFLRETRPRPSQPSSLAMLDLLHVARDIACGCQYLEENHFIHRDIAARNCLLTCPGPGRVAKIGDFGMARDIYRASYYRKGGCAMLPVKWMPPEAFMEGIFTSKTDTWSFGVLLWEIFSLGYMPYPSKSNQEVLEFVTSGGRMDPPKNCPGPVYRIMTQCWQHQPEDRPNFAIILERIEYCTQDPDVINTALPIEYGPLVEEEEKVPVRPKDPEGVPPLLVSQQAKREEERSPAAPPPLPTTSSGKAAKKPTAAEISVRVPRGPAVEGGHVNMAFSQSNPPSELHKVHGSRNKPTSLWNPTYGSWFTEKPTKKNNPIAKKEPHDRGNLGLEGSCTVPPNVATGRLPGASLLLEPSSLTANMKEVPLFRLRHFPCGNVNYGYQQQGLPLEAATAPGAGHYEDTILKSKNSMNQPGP

Row | Compound | inhibition [1] | inhibition [2] | inhibition [3] | inhibition [4] | inhibition [5] | inhibition [6] | inhibition [7] | inhibition [8]
1 | COc1ccccc1N1CCN(c2ncnc3[nH]nc(Br)c23)CC1 | 10% | 1% | 16% | 3% | 11% | 3% | 12% | 27%
2 | Cc1n[nH]c2ccc(-c3cncc(OC[C@@H](N)Cc4c[nH]c5ccccc45)c3)cc12 | 17% | 36% | 80% | -1% | 62% | 5% | 15% | 7%
3 | O=C(NCCCNc1nc(Nc2cccc(NC(=O)N3CCCC3)c2)ncc1I)c1cccs1 | 9% | 3% | 79% | 5% | 10% | 11% | 88% | 51%

Reference: ChEMBL document CHEMBL1250448, “Inhibitor hijacking of Akt activation” (Nat Chem Biol, 2009)
